ChEMBL document CHEMBL1240415, “Design, synthesis and antimicrobial activities of some new quinoline derivatives carrying 1,2,3-triazole moiety” (2010)
In brackets after ≈: the same amount, converted by molar mass.

Tests used:
Type in all cases: functional
Aspergillus fumigatus = test: Antifungal activity against Aspergillus fumigatus NCIM 902 after 3 to 4 days by serial plate dilution method; settings: for MIC: Aspergillus fumigatus, NCIM 902
Summary of the method: (§1)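 Sabouraud agar made from peptone, glucose and agar in water, pH 5.7. Fungal spores suspended in normal saline and used to lawn the plates, which were dried 1 h at 37 °C. Wells punched and compounds added in DMSO, with a DMSO solvent control. Triplicate plates held at 37 °C for 3–4 days. Read-out is inhibition zone diameter.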

Candida albicans = test: Antifungal activity against Candida albicans after 3 to 4 days by serial plate dilution method; settings: for MIC: Candida albicans; summary of the method: as §1
Talaromyces marneffei = test: Antifungal activity against recultured Penicillium marneffei after 3 to 4 days by serial plate dilution method; settings: for MIC: Talaromyces marneffei; summary of the method: as §1
Aspergillus flavus = test: Antifungal activity against Aspergillus flavus NCIM 524 after 3 to 4 days by serial plate dilution method; settings: for MIC: Aspergillus flavus, NCIM 524; summary of the method: as §1
Klebsiella pneumoniae = test: Antibacterial activity against recultured Klebsiella pneumoniae after 3 to 4 days by serial plate dilution method; settings: for MIC: Klebsiella pneumoniae
Summary of the method: (§2)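 Serial dilutions in Mueller-Hinton broth in tubes, pH adjusted to 5.0 with phosphate buffer. Inoculated with a standardized bacterial suspension and incubated 16–18 h at 37 °C. MIC is the lowest concentration with no visible growth, tested over 6.25–100 µg/mL. Zones come from an agar well diffusion assay: compounds in DMSO are added to wells in seeded agar, DMSO control, triplicate plates, 37 °C for 3–4 days, inhibition zone diameter in mm.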

[1] = test system: Trichophyton mentagrophytes; test: Antifungal activity against recultured Trichophyton mentagrophytes after 3 to 4 days by serial plate dilution method; settings: for MIC: Trichophyton mentagrophytes; summary of the method: as §1
Streptococcus pyogenes = test: Antibacterial activity against Streptococcus pyogenes after 3 to 4 days by serial plate dilution method; settings: for MIC: Streptococcus pyogenes; summary of the method: as §2
Escherichia coli = test: Antibacterial activity against Escherichia coli ATTC 25922 after 3 to 4 days by serial plate dilution method; settings: for MIC: Escherichia coli, ATTC 25922; summary of the method: as §2
Staphylococcus aureus = test: Antibacterial activity against Staphylococcus aureus ATTC 25923 after 3 to 4 days by serial plate dilution method; settings: for MIC: Staphylococcus aureus, ATTC 25923; summary of the method: as §2
Pseudomonas aeruginosa = test: Antibacterial activity against Pseudomonas aeruginosa ATCC 27853 after 3 to 4 days by serial plate dilution method; settings: for MIC: Pseudomonas aeruginosa, ATCC 27853; summary of the method: as §2

MIC (Aspergillus fumigatus) [µg/mL] | MIC (Candida albicans) [µg/mL] | MIC (Talaromyces marneffei) [µg/mL] | MIC (Aspergillus flavus) [µg/mL] | MIC (Klebsiella pneumoniae) [µg/mL] | MIC [1] [µg/mL] | MIC (Streptococcus pyogenes) [µg/mL] | MIC (Escherichia coli) [µg/mL] | MIC (Staphylococcus aureus) [µg/mL] | MIC (Pseudomonas aeruginosa) [µg/mL] | SMILES | diameter of the inhibition zone (DIZ) (Aspergillus fumigatus) [mm] | diameter of the inhibition zone (DIZ) (Candida albicans) [mm] | diameter of the inhibition zone (DIZ) (Talaromyces marneffei) [mm] | diameter of the inhibition zone (DIZ) (Aspergillus flavus) [mm] | diameter of the inhibition zone (DIZ) (Klebsiella pneumoniae) [mm] | diameter of the inhibition zone (DIZ) [1] [mm] | diameter of the inhibition zone (DIZ) (Streptococcus pyogenes) [mm] | diameter of the inhibition zone (DIZ) (Escherichia coli) [mm] | diameter of the inhibition zone (DIZ) (Staphylococcus aureus) [mm] | diameter of the inhibition zone (DIZ) (Pseudomonas aeruginosa) [mm]
6.25 (≈ 20.2 µM) | 6.25 (≈ 20.2 µM) | 6.25 (≈ 20.2 µM) | 6.25 (≈ 20.2 µM) | 6.25 (≈ 20.2 µM) | 6.25 (≈ 20.2 µM) | 6.25 (≈ 20.2 µM) | 6.25 (≈ 20.2 µM) | 6.25 (≈ 20.2 µM) | 6.25 (≈ 20.2 µM) | COc1ccc2nc(C)cc(-n3cc(CNC4CC4)nn3)c2c1 | 18 | 13 | 18 | 14 | 18 | 15 | 12 | 16 | 16 | 12
6.25 (≈ 18.5 µM) | 6.25 (≈ 18.5 µM) | 6.25 (≈ 18.5 µM) | 6.25 (≈ 18.5 µM) | 6.25 (≈ 18.5 µM) | 6.25 (≈ 18.5 µM) | 6.25 (≈ 18.5 µM) | 6.25 (≈ 18.5 µM) | 6.25 (≈ 18.5 µM) | 6.25 (≈ 18.5 µM) | COc1ccc2nc(C)cc(-n3cc(CNC4CCCC4)nn3)c2c1 | 14 | 10 | 10 | 10 | 14 | 10 | 12 | 12 | 12 | 12
6.25 (≈ 21 µM) | 6.25 (≈ 21 µM) | 6.25 (≈ 21 µM) | 6.25 (≈ 21 µM) | 6.25 (≈ 21 µM) | 6.25 (≈ 21 µM) | 6.25 (≈ 21 µM) | 6.25 (≈ 21 µM) | 6.25 (≈ 21 µM) | 6.25 (≈ 21 µM) | COc1ccc2nc(C)cc(-n3cc(CN(C)C)nn3)c2c1 | 16 | 10 | 18 | 12 | 16 | 10 | 14 | 14 | 16 | 14
12.5 (≈ 38.4 µM) | 12.5 (≈ 38.4 µM) | 25 (≈ 76.8 µM) | 12.5 (≈ 38.4 µM) | 6.25 (≈ 19.2 µM) | 12.5 (≈ 38.4 µM) | 6.25 (≈ 19.2 µM) | 6.25 (≈ 19.2 µM) | 6.25 (≈ 19.2 µM) | 6.25 (≈ 19.2 µM) | CCN(CC)Cc1cn(-c2cc(C)nc3ccc(OC)cc23)nn1 | 10 | 11 | <10 | 11 | 12 | 10 | 14 | 14 | 12 | 12
